In the library only some 4.6% were active in any assay of this set; here they are far more common.
TAAR1 agonist – human TAAR1 agonists, primary screen, Fluo-8 calcium fluorescence, CHO RD-HGA16 cells; Trace amine-associated receptor 1 (Homo sapiens), Q96RJ0; vehicle wells 0%, saturating PEA agonist 100%; activation, % at 3 µM; actives 0.99% (n = 360,000);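 active means activation above the mean activation of all test compounds in the run plus 3 SD, cut at about 38% in these data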
Target sequence (Q96RJ0 whole entry, looked up): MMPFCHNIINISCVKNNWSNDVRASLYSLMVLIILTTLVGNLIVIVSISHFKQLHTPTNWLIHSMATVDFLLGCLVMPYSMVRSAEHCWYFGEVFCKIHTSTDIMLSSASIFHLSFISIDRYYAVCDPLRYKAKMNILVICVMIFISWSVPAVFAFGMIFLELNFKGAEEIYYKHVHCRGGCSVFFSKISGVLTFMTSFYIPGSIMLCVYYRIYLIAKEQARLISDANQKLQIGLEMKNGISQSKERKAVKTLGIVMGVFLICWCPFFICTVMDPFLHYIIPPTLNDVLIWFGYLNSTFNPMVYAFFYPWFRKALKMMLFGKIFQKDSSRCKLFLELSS
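Test system: RD-HGA16 (CHO) cells co-expressing Gα16 and hTAAR1; dosing: one-point dosing at 3 µM (nominal); timing: 17-24 h seeding, 75 min 37 °C dye, 30 min RT; signal: kinetic Fluo-8 calcium fluorescence; read-out basis: % activation relative to PEA EC100 response; controls: DMSO and PEA EC100; replicates: n 1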
CHO parental Ca – ATP-evoked calcium signal inhibitors, parental CHO, primary screen, counter-screen for OX1R antagonist project, cell-based, fluorescence, Fluo-8 calcium dye. parental CHO-K1, ATP-induced calcium, Fluo-8 fluorescence. actives 0.63% (n = 330,000). inhibition, % at 5.6 µM;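 active means inhibition above that plate's mean sample inhibition plus 3 SD, cut at about 26% in these data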;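 further: 0% = ATP-challenged DMSO wells and 100% = DMSO wells without ATP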
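Test system: untransfected parental CHO cell line; also added: ATP stimulus; dosing: 5.6 µM, single dose; signal: calcium-sensitive Fluo-8 fluorescence; measure: percent inhibition of ATP-evoked calcium rise, normalized to controls; benchmarks: low control ATP plus DMSO, high control DMSO only; replication: one well per compound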
OX1R antag-1 – antagonists of human orexin 1 receptor (OX1R); Orexin/Hypocretin receptor type 1 (Homo sapiens), O43613; OX1R-expressing cells, FRET antagonist read-out; inhibition, % at 6.6 µM; actives 1.8% (n = 330,000); AID 485270, 2010; in the data active means inhibition mostly above about 38%, no sharp cut-off; inactive means mostly below about 40%;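 further: 0% = agonist challenge alone and 100% = reference antagonist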
TAAR1 antag – human TAAR1 antagonists, primary screen, Fluo-8 calcium fluorescence, CHO RD-HGA16 cells; Trace amine-associated receptor 1 (Homo sapiens), Q96RJ0; antagonist; inhibition, % at 3 µM; actives 1.5% (n = 360,000); AID 624466, 2012;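 active means inhibition above a per-plate cutoff, the mean inhibition of test compounds on that plate plus 3 SD, cut at about 49% in these data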;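 further: 0% = DMSO plus EC80 beta-PEA response and 100% = DMSO alone without agonist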
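Test system – hTAAR1-expressing CHO RD-HGA16 cells, Gα16-coupled · Also added – β-PEA at EC80 concentration, post-compound challenge · Compound – 3 µM, single point · Incubation – dye loading 75 min at 37 °C, then 30 min room temperature · Measured by – Fluo-8 intracellular calcium dye fluorescence, real-time kinetic reads · Benchmarks – vehicle and agonist controls · Replicates – singlicate, one well per test compound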
GPR7 antag – GPR7 receptor antagonists, primary screen, cell-based, fluorescence, single concentration; Neuropeptides B/W receptor type 1 (Homo sapiens), P48145; GPR7-expressing cells, fluorescence antagonist assay; inhibition, % at 4.4 µM; actives 1.1% (n = 290,000); AID 1861, 2009; in the data active means inhibition above about 16%, passing the limit was not always enough;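 further: cells stimulated with the agonist NPW; 0% = agonist with vehicle and 100% = vehicle without agonist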
OX1R antag-2 – OX1R (HCRTR1) antagonists, primary screen, fluorescence, CHO/OX1R cells, Fluo-8 calcium, orexin A | Fluo-8 calcium fluorescence | inhibition, % at 5 µM | actives 0.43% (n = 330,000) | AID 434989, 2010;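 active means inhibition above its plate's threshold, mean inhibition of all tested compounds on the plate plus 3 SD, cut at about 37% in these data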;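 further: 0% = orexin A challenge wells and 100% = SB-334867-A antagonist wells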
* marks the source's active call; other numbers are inactive results; . = no result shown.

SMILES | TAAR1 agonist | CHO parental Ca | OX1R antag-1 | TAAR1 antag | GPR7 antag | OX1R antag-2
c1ccc(COCCN2CCN(CCOCc3ccccc3)CC2)cc1 | . | -4.2 | 8.9 | . | 4.8 | -20.9
O=C(c1cc(O)c(O)c([N+](=O)[O-])c1)c1ccccc1F | 4.5 | -9.5 | 38.8* | -22.9 | . | -8.2
O=c1ccn2c(n1)SC(c1ccccc1)C2 (stereo unspecified) | 0.5 | . | . | -13.0 | . | .
COc1n[nH]c2nncnc12 | 0.1 | -4.7 | 121.2* | -3.4 | -3.5 | 0.8
CCCCC1(C)OC(=O)C(=Cc2ccc(N(CC)CC)cc2)C(=O)O1 (stereo unspecified) | 45.9* | 3.8 | 19.4 | 19.4 | -8.9 | -3.5
O=C1NC(Cc2ccc(O)cc2)c2nc3ccc(Br)cc3c(=O)n2-c2ccc(Cl)cc21 (stereo unspecified) | 8.3 | -11.2 | 10.1 | -23.7 | . | -2.0
O=C(Nc1cccc([N+](=O)[O-])c1)c1cc2ccccc2cc1O | 11.8 | 36.1* | 50.8* | 2.7 | 8.9 | 23.8
O=C(/C=C/c1ccc([N+](=O)[O-])cc1)OCC(=O)N1CCOCC1 | 0.6 | -0.5 | 69.7* | 1.6 | . | 4.1
CC(C)(C)n1nnnc1C(c1ccccc1)N1CCN(c2ncccc2C(F)(F)F)CC1 (stereo unspecified) | 3.3 | . | . | 13.3 | . | .
COc1cccc2sc(Nc3nc(-c4ccccn4)cs3)nc12 | . | 45.0* | 113.6* | . | -5.6 | 102.0*
CCCCCCCCN1C(=O)[C@@H](CC(=O)N2CCCC2)C[C@@]2(C(=O)OC)C1=C[C@H](C(C)(C)C)O[C@@H]2C | -2.2 | . | . | -39.4 | . | .
COc1cccc(NC(=O)CN(C)C(=O)c2ccccc2Sc2ccccc2C#N)c1 | 7.5 | -14.3 | 38.8* | 16.7 | . | 23.9
CC(C)C[C@H](NC(=O)c1ccccc1)C(=O)N1CCC[C@H]1C(=O)NCc1ccccc1 | 8.5 | . | . | -24.8 | . | .
COCc1[nH]nc2c1C(c1ccc3c(c1)OCO3)N(Cc1ccccc1)C2=O (stereo unspecified) | 0.8 | . | . | 9.1 | . | .
CN(CCCC(=O)NCc1ccco1)S(=O)(=O)c1ccccc1 | 12.0 | -6.4 | 4.7 | -4.9 | 15.9* | 0.4
Nc1ccc(-c2nc3ccc([N+](=O)[O-])cc3[nH]2)cc1 | 0.8 | -2.6 | 11.8 | 3.0 | 20.1* | 13.8
COc1ccc(NC(=O)N(C)C[C@H]2Oc3ccc(NC(=O)c4ccncc4)cc3C(=O)N([C@H](C)CO)C[C@@H]2C)cc1 | 14.3 | -4.0 | 5.4 | -9.2 | . | -20.6
O=C(NC1CC1)c1cccc2c1C(=O)c1ccc(N3CCC(Cc4ccccc4)CC3)cc1S2(=O)=O | 46.2* | 13.6 | 14.0 | 78.1* | . | 30.5
C=CCN(CC=C)CCOc1ccc2ccccc2c1 | 38.6* | -20.5 | 16.0 | -5.2 | -3.7 | -31.8
Cc1c(C)n(CC(O)CN2CCCCCC2)c2ccccc12 (stereo unspecified) | -0.2 | -2.3 | 6.5 | -2.2 | -0.9 | -33.0
O=C(Nc1cccc(S(=O)(=O)NC2=NCCCCC2)c1)c1cc(-c2ccc(Cl)cc2)nc2ccccc12 | 4.1 | 3.4 | 27.4 | 33.2 | 1.9 | -9.3
CN(c1ccc(OCC(=O)OCC(=O)Nc2ccc([N+](=O)[O-])cc2)cc1)S(=O)(=O)c1cccs1 | 41.2* | . | . | 59.6* | . | .
CC(=O)c1ccc(N2CCN(C(=S)Nc3cc(C)ccc3C)CC2)cc1 | 7.2 | -3.9 | -2.0 | -1.5 | -4.2 | -5.8
CCOC(=O)C1=C[C@@H](CC)N(S(=O)(=O)c2ccccc2)[C@H]1c1ccccc1 | 0.5 | . | . | -67.8 | . | .
CC(=O)Nc1ccc([N+](=O)[O-])cn1 | 0.3 | -7.3 | 75.7* | 9.3 | 3.6 | -16.8
Oc1ccccc1Nc1nc(NCc2ccco2)c2ccccc2n1 | 0.1 | 1.9 | 25.8 | -39.4 | -7.4 | -13.8
CC(=O)Nc1cccc(C(=O)OCC(=O)NNC(=O)c2ccc([N+](=O)[O-])cc2)c1 | 4.1 | 1.6 | 52.1* | -34.3 | . | -5.8

High-throughput results deposited in PubChem by The Scripps Research Institute Molecular Screening Center.
